From article PMC6606825 (Journal of Ginseng Research, 2018)

Assay: Pharmacokinetics of CK and its metabolite 20
Format: in vivo, healthy Chinese volunteers
Method in brief: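 Healthy adults given one oral tablet dose fasting (overnight, or 10 h in a crossover food-effect arm); 30 subjects from the 100/200/400 mg groups were pooled with 24 from 200 mg fasting periods. Plasma was stored at −70°C, extracted with MTBE plus internal standards and assayed by LC-MS/MS. Cmax was observed and AUClast calculated by linear trapezoid, each divided by dose. The metabolite/parent ratio was also calculated. Genotyping used Sequenom MassARRAY, and log-transformed values were compared by one-way ANOVA.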

[1] = ABCC4 rs2274406 TT (first line), mean (SD)
[2] = ABCC4 rs2274406 TT (third line), mean (SD)
[3] = ABCG2 rs2054576 AA (first line), mean (SD)
[4] = ABCG2 rs2054576 AA (third line), mean (SD)

SMILES: CC(C)=CCC[C@](C)(O)[C@H]1CC[C@]2(C)[C@@H]1[C@H](O)C[C@@H]1[C@@]3(C)CC[C@H](O)C(C)(C)[C@@H]3CC[C@]12C [20(S)-PPD, 20(S)-protopanaxadiol]
- Ratio 20(S)-PPD/CK AUClast/D (ABCC4 rs1151471 TT, mean (SD)): 2.12 (2.57) %
- Ratio 20(S)-PPD/CK Cmax/D (ABCC4 rs1151471 TT, mean (SD)): 0.52 (0.50) %
- 20(S)-PPD AUClast/D (ABCC4 rs1189437 GG, n = 1): 3.78 (−)
- 20(S)-PPD Cmax/D (ABCC4 rs1189437 GG, n = 1): 0.11 (−)
- Ratio 20(S)-PPD/CK AUClast/D (ABCC4 rs1189437 GG, n = 1): 31.18 (−) %
- Ratio 20(S)-PPD/CK Cmax/D (ABCC4 rs1189437 GG, n = 1): 6.05 (−) %
- 20(S)-PPD AUClast/D (ABCC4 rs1189437 GT, mean (SD)): 1.25 (0.80)
- 20(S)-PPD Cmax/D (ABCC4 rs1189437 GT, mean (SD)): 0.05 (0.03)
- Ratio 20(S)-PPD/CK AUClast/D (ABCC4 rs1189437 GT, mean (SD)): 7.87 (7.32) %
- Ratio 20(S)-PPD/CK Cmax/D (ABCC4 rs1189437 GT, mean (SD)): 2.35 (2.55) %
- 20(S)-PPD AUClast/D (ABCC4 rs1189437 TT, mean (SD)): 0.54 (0.49)
- 20(S)-PPD Cmax/D (ABCC4 rs1189437 TT, mean (SD)): 0.02 (0.02)
- Ratio 20(S)-PPD/CK AUClast/D (ABCC4 rs1189437 TT, mean (SD)): 2.03 (2.50) %
- Ratio 20(S)-PPD/CK Cmax/D (ABCC4 rs1189437 TT, mean (SD)): 0.50 (0.49) %
- 20(S)-PPD AUClast/D (ABCC4 rs1751034 TC, mean (SD)): 1.51 (1.01)
- 20(S)-PPD Cmax/D (ABCC4 rs1751034 TC, mean (SD)): 0.05 (0.04)
- Ratio 20(S)-PPD/CK Cmax/D (ABCC4 rs1751034 TC, mean (SD)): 2.88 (2.68) %
- 20(S)-PPD AUClast/D (ABCC4 rs1751034 TT, mean (SD)): 0.59 (0.51)
- 20(S)-PPD Cmax/D (ABCC4 rs1751034 TT, mean (SD)): 0.02 (0.02)
- Ratio 20(S)-PPD/CK AUClast/D (ABCC4 rs1751034 TT, mean (SD)): 2.17 (2.45) %
- Ratio 20(S)-PPD/CK Cmax/D (ABCC4 rs1751034 TT, mean (SD)): 0.55 (0.50) %
- 20(S)-PPD AUClast/D (ABCC4 rs2274406 CT, mean (SD)): 0.77 (0.73)
- 20(S)-PPD Cmax/D (ABCC4 rs2274406 CT, mean (SD)): 0.03 (0.03)
- Ratio 20(S)-PPD/CK AUClast/D (ABCC4 rs2274406 CT, mean (SD)): 3.81 (4.77) %
- Ratio 20(S)-PPD/CK Cmax/D (ABCC4 rs2274406 CT, mean (SD)): 1.15 (1.88) %
- 20(S)-PPD AUClast/D [1]: 0.78 (0.55)
- 20(S)-PPD Cmax/D [1]: 0.03 (0.03)
- Ratio 20(S)-PPD/CK AUClast/D [1]: 2.75 (2.87) %
- Ratio 20(S)-PPD/CK Cmax/D [1]: 0.63 (0.46) %
- 20(S)-PPD AUClast/D [2]: 0.97 (1.01)
- 20(S)-PPD Cmax/D [2]: 0.03 (0.03)
- Ratio 20(S)-PPD/CK AUClast/D [2]: 6.34 (9.72) %
- Ratio 20(S)-PPD/CK Cmax/D [2]: 1.49 (1.93) %
- 20(S)-PPD AUClast/D (ABCC4 rs2274407 CA, mean (SD)): 0.70 (0.61)
- 20(S)-PPD Cmax/D (ABCC4 rs2274407 CA, mean (SD)): 0.03 (0.02)
- Ratio 20(S)-PPD/CK AUClast/D (ABCC4 rs2274407 CA, mean (SD)): 3.96 (6.67) %
- Ratio 20(S)-PPD/CK Cmax/D (ABCC4 rs2274407 CA, mean (SD)): 1.04 (1.40) %
- 20(S)-PPD AUClast/D (ABCC4 rs2274407 CC, mean (SD)): 0.87 (0.83)
- 20(S)-PPD Cmax/D (ABCC4 rs2274407 CC, mean (SD)): 0.03 (0.03)
- Ratio 20(S)-PPD/CK AUClast/D (ABCC4 rs2274407 CC, mean (SD)): 4.39 (6.18) %
- Ratio 20(S)-PPD/CK Cmax/D (ABCC4 rs2274407 CC, mean (SD)): 1.18 (1.84) %
- 20(S)-PPD AUClast/D (ABCC4 rs4148546 AA, mean (SD)): 1.01 (0.97)
- 20(S)-PPD Cmax/D (ABCC4 rs4148546 AA, mean (SD)): 0.03 (0.03)
- Ratio 20(S)-PPD/CK AUClast/D (ABCC4 rs4148546 AA, mean (SD)): 6.66 (9.45) %
- Ratio 20(S)-PPD/CK Cmax/D (ABCC4 rs4148546 AA, mean (SD)): 1.37 (1.86) %
- 20(S)-PPD AUClast/D (ABCC4 rs4148546 GA, mean (SD)): 0.87 (0.75)
- 20(S)-PPD Cmax/D (ABCC4 rs4148546 GA, mean (SD)): 0.03 (0.03)
- Ratio 20(S)-PPD/CK AUClast/D (ABCC4 rs4148546 GA, mean (SD)): 4.17 (4.77) %
- Ratio 20(S)-PPD/CK Cmax/D (ABCC4 rs4148546 GA, mean (SD)): 1.32 (1.94) %
- 20(S)-PPD AUClast/D (ABCC4 rs4148546 GG, mean (SD)): 0.47 (0.46)
- 20(S)-PPD Cmax/D (ABCC4 rs4148546 GG, mean (SD)): 0.02 (0.02)
- Ratio 20(S)-PPD/CK AUClast/D (ABCC4 rs4148546 GG, mean (SD)): 1.34 (1.47) %
- Ratio 20(S)-PPD/CK Cmax/D (ABCC4 rs4148546 GG, mean (SD)): 0.41 (0.46) %
- 20(S)-PPD AUClast/D [3]: 0.78 (0.79)
- 20(S)-PPD Cmax/D [3]: 0.03 (0.03)
- Ratio 20(S)-PPD/CK AUClast/D [3]: 4.17 (5.11) %
- Ratio 20(S)-PPD/CK Cmax/D [3]: 1.26 (1.98) %
- 20(S)-PPD AUClast/D [4]: 2.05 (1.51)
- 20(S)-PPD Cmax/D [4]: 0.06 (0.04)
- Ratio 20(S)-PPD/CK AUClast/D [4]: 12.95 (15.83) %
- Ratio 20(S)-PPD/CK Cmax/D [4]: 2.56 (3.02) %
- 20(S)-PPD AUClast/D (ABCG2 rs2054576 GA, mean (SD)): 0.73 (0.53)
- 20(S)-PPD Cmax/D (ABCG2 rs2054576 GA, mean (SD)): 0.03 (0.02)
- Ratio 20(S)-PPD/CK AUClast/D (ABCG2 rs2054576 GA, mean (SD)): 3.30 (5.27) %
- Ratio 20(S)-PPD/CK Cmax/D (ABCG2 rs2054576 GA, mean (SD)): 0.83 (1.11) %
- 20(S)-PPD AUClast/D (ABCG2 rs2231142 GG, mean (SD)): 0.62 (0.53)
- 20(S)-PPD Cmax/D (ABCG2 rs2231142 GG, mean (SD)): 0.02 (0.02)
- Ratio 20(S)-PPD/CK AUClast/D (ABCG2 rs2231142 GG, mean (SD)): 2.95 (3.04) %
- Ratio 20(S)-PPD/CK Cmax/D (ABCG2 rs2231142 GG, mean (SD)): 0.78 (0.71) %
- 20(S)-PPD AUClast/D (ABCG2 rs2231142 GT, mean (SD)): 0.88 (0.83)
- 20(S)-PPD Cmax/D (ABCG2 rs2231142 GT, mean (SD)): 0.03 (0.04)
- Ratio 20(S)-PPD/CK AUClast/D (ABCG2 rs2231142 GT, mean (SD)): 4.13 (5.64) %
- Ratio 20(S)-PPD/CK Cmax/D (ABCG2 rs2231142 GT, mean (SD)): 1.45 (2.39) %
- 20(S)-PPD AUClast/D (ABCG2 rs2231142 TT, mean (SD)): 2.05 (1.51)
- 20(S)-PPD Cmax/D (ABCG2 rs2231142 TT, mean (SD)): 0.06 (0.04)
- Ratio 20(S)-PPD/CK AUClast/D (ABCG2 rs2231142 TT, mean (SD)): 12.95 (15.83) %
- Ratio 20(S)-PPD/CK Cmax/D (ABCG2 rs2231142 TT, mean (SD)): 2.56 (3.02) %
- 20(S)-PPD AUClast/D (ABCG2 rs2231148 AA, mean (SD)): 0.68 (0.31)
- 20(S)-PPD Cmax/D (ABCG2 rs2231148 AA, mean (SD)): 0.03 (0.01)
- Ratio 20(S)-PPD/CK AUClast/D (ABCG2 rs2231148 AA, mean (SD)): 3.01 (2.32) %
- Ratio 20(S)-PPD/CK Cmax/D (ABCG2 rs2231148 AA, mean (SD)): 0.84 (0.60) %
- 20(S)-PPD AUClast/D (ABCG2 rs2231148 AT, mean (SD)): 0.93 (0.97)
- 20(S)-PPD Cmax/D (ABCG2 rs2231148 AT, mean (SD)): 0.03 (0.04)
- Ratio 20(S)-PPD/CK AUClast/D (ABCG2 rs2231148 AT, mean (SD)): 4.06 (6.40) %
- Ratio 20(S)-PPD/CK Cmax/D (ABCG2 rs2231148 AT, mean (SD)): 1.42 (2.72) %
- 20(S)-PPD AUClast/D (ABCG2 rs2231148 TT, mean (SD)): 0.80 (0.80)
- 20(S)-PPD Cmax/D (ABCG2 rs2231148 TT, mean (SD)): 0.03 (0.02)
- Ratio 20(S)-PPD/CK AUClast/D (ABCG2 rs2231148 TT, mean (SD)): 4.75 (7.36) %
- Ratio 20(S)-PPD/CK Cmax/D (ABCG2 rs2231148 TT, mean (SD)): 1.11 (1.45) %
- 20(S)-PPD AUClast/D (ABCG2 rs2725248 AA, mean (SD)): 0.69 (0.78)
- 20(S)-PPD Cmax/D (ABCG2 rs2725248 AA, mean (SD)): 0.02 (0.03)
- Ratio 20(S)-PPD/CK AUClast/D (ABCG2 rs2725248 AA, mean (SD)): 3.94 (7.05) %
- Ratio 20(S)-PPD/CK Cmax/D (ABCG2 rs2725248 AA, mean (SD)): 0.92 (1.40) %
- 20(S)-PPD AUClast/D (ABCG2 rs2725248 CA, mean (SD)): 1.05 (0.79)
- 20(S)-PPD Cmax/D (ABCG2 rs2725248 CA, mean (SD)): 0.04 (0.03)
- Ratio 20(S)-PPD/CK AUClast/D (ABCG2 rs2725248 CA, mean (SD)): 4.84 (5.49) %
- Ratio 20(S)-PPD/CK Cmax/D (ABCG2 rs2725248 CA, mean (SD)): 1.53 (2.29) %
- 20(S)-PPD AUClast/D (ABCG2 rs2725248 CC, mean (SD)): 0.96 (1.03)
- 20(S)-PPD Cmax/D (ABCG2 rs2725248 CC, mean (SD)): 0.03 (0.03)
- Ratio 20(S)-PPD/CK AUClast/D (ABCG2 rs2725248 CC, mean (SD)): 3.24 (3.92) %
